Experimental data: ChEMBL document CHEMBL4513216, “Probing the Open Global Health Chemical Diversity Library for Multistage-Active Starting Points for Next-Generation Antimalarials” (ACS Infect Dis, 2020)

Assay: Toxicity liver stage against HepG2, at 10uM
Type: cell-based
Design: test concentration 10 uM, cell line HepG2-A16-CD81EGFP
Conditions: human, HepG2-A16-CD81EGFP cells; read-out: INHIBITION
Summary of the method: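 Uninfected HepG2-A16-CD81EGFP cells, 3 × 10^3 per well, 1536-well, plated on prespotted compound at 10 μM final, parasite-free screening media added to match infected plates; puromycin 10 μM positive, DMSO 0.5% negative; run in parallel with 48 h PbLuc assay at 37 °C, 5% CO2; viability by CellTiter-Glo luminescence, normalized to controls.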

| Structure (SMILES) | cytotoxicity at 10 µM [%] |
| --- | --- |
| COc1ccc(Cl)cc1C(=O)NCC1CCN(C(=O)c2ccoc2)CC1 | 10.1 |
| CS(=O)(=O)NCCn1ccc(-c2cccs2)n1 | 1.43 |
| N#CCC(=O)NCc1nnc2n1CCN(Cc1ccco1)C2 | -139 |
| O=C(c1ccco1)N1CCOCC2(C1)CN(c1ccccn1)C(=O)CO2 (centres undefined) | 3.16 |
| CCCOc1cccc(C(=O)Oc2cc(=O)n3cccc(C)c3n2)c1 | 12.1 |
| CC(C)CN1CCn2c(nc3cc(C(=O)NC(C)C)ccc32)C1 | 0.889 |
| C=C/C=c1\c(=C/C)oc2c(NCc3ccccc3)nc(CC)nc12 | 10.4 |
| CCc1cc(OC)c(OC)cc1C(=O)Nc1cccnc1 | 4.94 |
| Cc1nn(C)c2c(N3CCSCC3)nc(C3CC3)nc12 | 7.29 |
| COc1cc(NCc2ccc(Cl)cc2)c(-c2nn[nH]n2)cc1OC | 10.1 |
| CCNC(=O)[C@@H]1CN(Cc2ccccc2)C[C@H]1C(=O)c1ccc(F)cc1 | 3.38 |
| O=C(Nc1ccc(F)cc1)N1CCC(CO)(Nc2ccccc2)CC1 | 2.94 |
| O=C(NCCO)NC(c1ccccc1)c1ccc2c(c1)CCCO2 (centres undefined) | 2.73 |
| O=C(Cc1ccn[nH]1)Nc1cncc(Br)c1O | -3.93 |
| COCCN(C(=O)c1ccoc1C)c1ccc(C#N)cc1 | -4.9 |
| COc1c(Cl)cc(C(=O)NCc2n[nH]c(C)n2)cc1Cl | 1.42 |
| COc1c(C2CCCN2Cc2nccn2C)c(C)nn1C (centres undefined) | 3.06 |
| Cc1nc(C)c(S(=O)(=O)NC(=O)c2cccs2)s1 | -0.837 |
| CC(C(=O)Nc1nccs1)N(C)Cc1cccc(C#N)c1 (centres undefined) | 1.88 |
| CCOc1ccccc1CCC(=O)Nc1c(C)nn(C)c1C | -3.91 |
| CC(NC(=O)CN1CCN(c2cccc(Cl)c2)CC1)c1ccco1 (centres undefined) | -11.1 |

| Structure (SMILES) | cytotoxicity at 10 µM [%] |
| --- | --- |
| Cn1ccc(CN2CCCC(CNS(C)(=O)=O)C2)cc1=O (centres undefined) | 9.31 |
| O=C(CS(=O)(=O)Cc1nnnn1C1CC1)NCCc1ccccc1 | 2.92 |
| CCN(CC)C(=O)C1CCN(C(=O)Nc2cccnc2OC)CC1 | 19 |
| Cc1cc(C)c(S(=O)(=O)NCCC(=O)NCc2ccoc2)c(C)c1 | 4.05 |
| COc1cc(C)nc(N2CCN(C(=O)CCc3ccco3)CC2)n1 | 7.92 |
| CC(O)CN1CCN(C(=O)c2ccnc(N(C)C)c2)CC1 (centres undefined) | 4.37 |
| CC(=O)N1CCCN(C(=O)CN(C)c2ccc(Cl)cn2)CC1 | -7.64 |
| CCCN1CCN(S(=O)(=O)c2ncn(C)c2Cl)CC1 | 9.97 |
| O=C(c1ccc(O)c(Cl)c1)N1CCN(c2nccs2)CC1 | -10.3 |
| Cc1nn(C)c(C)c1CNCc1cccnc1N1CCOCC1 | -138 |
| CS(=O)(=O)Cc1ccc(C(=O)NCC2Cc3ccccc3O2)cc1 (centres undefined) | 6.6 |
| COc1ccc(Nc2ncccc2C#N)cc1N1CCCC1=O | 6.86 |
| CC(C)C(C#N)N1CCN(Cc2nccn2CC(F)(F)F)CC1 (centres undefined) | 0.172 |
| Cn1cc(N2CCCC(Oc3ccc(F)cc3Cl)C2=O)cn1 (centres undefined) | -3.3 |
| O=C(O)c1csc(S(=O)(=O)N2CCCc3cccc(OC(F)F)c32)c1 | -13.5 |
| O=C(NCCCC(=O)N1CCN(CC2CC2)c2ccccc21)C1CC1 | -9.59 |
| COc1ccc(C)c2c1N(C(=O)c1cnc3onc(C)c3c1)CCC2 | -1.67 |
| O=C(CN(CC(O)c1ccc(F)cc1)C1CC1)NC1CCOCC1 (centres undefined) | 0.0428 |
| CCS(=O)(=O)CCN(C)C(=O)NC(C)c1ccc(C)s1 (centres undefined) | -9.02 |
| N#Cc1cc(S(N)(=O)=O)ccc1NC1CCc2cc(Cl)ccc21 (centres undefined) | 29.1 |
| Cc1ccc(NC(=O)N(CCO)CCO)c(OCc2ccccc2)c1 | 18.4 |

| Structure (SMILES) | cytotoxicity at 10 µM [%] |
| --- | --- |
| Cc1nnc(Cn2cc(I)cc(C)c2=O)o1 | 0.0894 |
| CN1C(=O)CCN(C(=O)C2CCCCC2)c2ccccc21 | 20.8 |
| COCCN1CCC(CNC(=O)C2(C#N)CCCCC2)CC1 | -11.1 |
| CC(C)N(C)CC(=O)N(C)Cc1nc(C(F)(F)F)cs1 | -2.96 |
| O=C(NCC1CC1)C1=NOC2(CCN(S(=O)(=O)Cc3ccccc3)C2)C1 (centres undefined) | -2.1 |
| O=C(c1ccc[nH]1)N1CCC2(CC1)CC(Oc1cccnc1)CO2 (centres undefined) | -7.69 |
| COC[C@@H]1CC[C@H]2[C@H](CCN2S(=O)(=O)c2cccc(C)c2)O1 | 3.29 |
| Cc1cc(C)c2nc(C)cc(C(=O)N3CC(O)CO3)c2c1 (centres undefined) | 16.5 |
| CNS(=O)(=O)CCn1cc(-c2ccc(OC)c(OC)c2)nn1 | 1.9 |
| Cc1nc[nH]c1CN1CCn2nc(CN3Cc4ccccc4C3)cc2C1 | 3.79 |
| CCc1nccn1CCC(=O)N1CC[C@@H](c2sccc2C)[C@H](O)C1 | -6.04 |
| CCNC(=O)[C@@H]1C[C@H](NC(=O)c2cncnc2C)CN1Cc1ccsc1 | 2.12 |
| CCCc1nc(NC2(COC)CCCC2)c2cnn(C)c2n1 | -1.43 |
| CC(C)(C)CN1CCCC(O)(CN2CCc3[nH]ncc3C2)C1=O (centres undefined) | -5.14 |
| CCc1cc(N[C@H](C(N)=O)[C@@H](C)CC)n2nccc2n1 | 2.99 |
| CCN1CC(C(=O)N2CC(Oc3ccccc3Cl)C2)CC1=O (centres undefined) | -2.83 |
| CCn1ccc(CN(C)C(=O)CSc2nnc(N)s2)n1 | 3.45 |
| OC1CCN(CCCNc2ncccn2)CC1 | 2.68 |
| Fc1ccc(C2(CNCC(F)F)CCOC2)cc1 (centres undefined) | -152 |
| CCN(CC)C(=O)C1CCCN(CC(=O)Nc2c(C)nn(CC)c2C)C1 (centres undefined) | 2.13 |
| CCn1ccnc1C1CCCN(C(=O)c2sc(C)nc2C)C1 (centres undefined) | 1.24 |

| Structure (SMILES) | cytotoxicity at 10 µM [%] |
| --- | --- |
| Cc1cc(C)c2c(N3CCC(O)(Cn4ccnc4)CC3)ncnc2n1 | -3.28 |
| CN(CC1COCCO1)c1ncnc2cc(F)ccc12 (centres undefined) | 0.613 |
| COCCOC(=O)N1CCC(c2nccn2CC2CC2)CC1 | -2.08 |
| O=C(Cc1n[nH]c(-c2cncc(Br)c2)n1)NCc1ccccn1 | -1.39 |
| Cn1cc(-c2ccnc(NCC3CC3)n2)cn1 | -134 |
| O=c1cc(C2CCNCC2)nc(CCCc2ccccc2)[nH]1 | 2.03 |
| CCOc1ncccc1NC(=O)N1CCCC(CNC(N)=O)C1 (centres undefined) | -11.1 |
| Cc1nccc(C(=O)N2CCCC2c2noc(C(C)C)n2)n1 (centres undefined) | -16.4 |
| c1cc(-c2nc(CN3CCc4c(ncn4C4CC4)C3)cs2)cs1 | -4.25 |
| c1cncc(-c2noc(CN3CCc4cncnc4C3)n2)c1 | -3.39 |
| Cc1nc(C2CCCN2CCCS(N)(=O)=O)no1 (centres undefined) | -10.3 |
| CCN(CC1CCOC1)C(=O)Nc1ccc(OC)nc1 (centres undefined) | -4.2 |
| OC(COCc1ccccc1Cl)CN1CC(n2cccn2)C1 (centres undefined) | -7.7 |
| CN1CCOC(CNCc2coc(-c3ccccc3)n2)C1 (centres undefined) | -5.1 |
| Cc1cnn(CC2CCCN2C(=O)CCc2nc3ccccc3[nH]2)c1 (centres undefined) | -12.9 |
| CC(O)CNC(=O)NCc1cccnc1OC1CCCC1 (centres undefined) | 2.29 |
| Cc1nn(C)c(N(C)C)c1CNCc1ccccc1Cn1cncn1 | 3.85 |
| Cc1ccc2c(c1)C(NC(=O)N(C)C)CC21CCN(CC2CC2)CC1 (centres undefined) | 4.44 |
| Cc1cccc(N2CCc3ncc(CNS(C)(=O)=O)n3CC2)n1 | 8.39 |
| CCN(C)c1ncnc2c1CCN(Cc1ccc(F)cc1)CC2 | 3.1 |
| O=c1cc(Cn2cncn2)nc2n1CCCN(Cc1ccc(F)cc1)C2 | 4.43 |
